Data as given in ChEMBL document CHEMBL4007382 (Eur J Med Chem, 2017).
pIC50: −log10 of the molar value.

Key:
Acetylcholinesterase = Acetylcholinesterase (Homo sapiens, UniProt P22303); experiment: Inhibition of human erythrocytes AChE using S-acetylthiocholine iodide as substrate preincubated for 60 mins followed by substrate addition measured after 5 mins by Ellman's method
Cholinesterase [1] = biological target: T1, Cholinesterase (Equus caballus, UniProt P81908); experiment: Inhibition of equine serum BuChE using S-butyrylthiocholine iodide as substrate preincubated for 60 mins followed by substrate addition measured after 5 mins by Ellman's method
Procedure, shortened: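 Equine serum BChE (0.1 U/mL) in 100 mM sodium phosphate, pH 8, was preincubated at 37°C for 60 min with seven inhibitor concentrations (top 1×10^-5 M; stocks in acetonitrile:water 1:9). Added mix contained BTCh 2.5 mM and DTNB 3.4 mM. A412 was read for 5 min at 37°C, with enzyme-free blank subtracted. Triplicates.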

Cholinesterase [2] = biological target: T1, Cholinesterase; experiment: Irreversible inhibition of equine serum BuChE assessed as second order carbamylation rate constant using S-butyrylthiocholine iodide as substrate preincubated up to 45 mins followed by substrate addition measured after 5 mins
Procedure, shortened: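 Equine BChE, pH 8, 37°C, was preincubated for 1, 2, 4, 8, 15, 30 and 45 min with inhibitor at 1×10^-7 to 5×10^-6 M (seven levels). Residual activity was read by Ellman with BTCh and normalised to a water control at each time. kobs came from a one-phase exponential decay fit; k_I1 came from the linear kobs versus concentration relation.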

Cholinesterase [3] = biological target: Cholinesterase (Homo sapiens, UniProt P06276); experiment: Irreversible inhibition of human plasma BuChE assessed as second order carbamylation rate constant using S-butyrylthiocholine iodide as substrate preincubated up to 45 mins followed by substrate addition measured after 5 mins
Procedure, shortened: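 Diluted human plasma BChE was preincubated for 1–45 min with inhibitor at 5×10^-9, 1×10^-8, 2.5×10^-8 and 5×10^-8 M. Residual Ellman activity with BTCh at pH 8 was normalised to a water control. kobs came from a one-phase exponential fit; k_I1 came from the slope of kobs versus concentration.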

Mus musculus [4] = experiment: Cardiotoxicity in Kunming mouse assessed as change in heart rate at 20 mg/kg, ip measured after 2 mins by electrocardiogram (reference value: -16.36 +/- 11.14); format: toxicity, organism-based; conditions: in vivo
Mus musculus [5] = experiment: Cardiotoxicity in Kunming mouse assessed as change in heart rate at 20 mg/kg, ip measured after 3 mins by electrocardiogram (reference value: -14.4 +/- 19.94); format: toxicity, organism-based; conditions: in vivo, 0.05 h
Mus musculus [6] = experiment: Cardiotoxicity in Kunming mouse assessed as change in heart rate at 20 mg/kg, ip measured after 4 mins by electrocardiogram (reference value: -13.79 +/- 13.4); format: toxicity, organism-based; conditions: in vivo
Mus musculus [7] = experiment: Cardiotoxicity in Kunming mouse assessed as change in heart rate at 20 mg/kg, ip measured after 5 mins by electrocardiogram (reference value: -14.06 +/- 24.25); format: toxicity, organism-based; conditions: in vivo
Mus musculus [8] = experiment: Cardiotoxicity in Kunming mouse assessed as change in heart rate at 20 mg/kg, ip measured after 6 mins by electrocardiogram (reference value: -19.47 +/- 22.55); format: toxicity, organism-based; conditions: in vivo, 0.1 h
Mus musculus [9] = experiment: Cardiotoxicity in Kunming mouse assessed as change in heart rate at 20 mg/kg, ip measured after 7 mins by electrocardiogram (reference value: -25.9 +/- 22.08); format: toxicity, organism-based; conditions: in vivo
Mus musculus [10] = experiment: Cardiotoxicity in Kunming mouse assessed as change in heart rate at 20 mg/kg, ip measured after 10 mins by electrocardiogram (reference value: -34.85 +/- 19.78); format: toxicity, organism-based; conditions: in vivo
Mus musculus [11] = experiment: Cardiotoxicity in Kunming mouse assessed as change in heart rate at 20 mg/kg, ip measured after 11 mins by electrocardiogram (reference value: -35.4 +/- 11.4); format: toxicity, organism-based; conditions: in vivo
Mus musculus [12] = experiment: Cardiotoxicity in Kunming mouse assessed as change in heart rate at 20 mg/kg, ip measured after 12 mins by electrocardiogram (reference value: -40.39 +/- 20.17); format: toxicity, organism-based; conditions: in vivo, 0.2 h
Mus musculus [13] = experiment: Cardiotoxicity in Kunming mouse assessed as change in heart rate at 20 mg/kg, ip measured after 13 mins by electrocardiogram (reference value: -37.85 +/- 14.54); format: toxicity, organism-based; conditions: in vivo
Mus musculus [14] = experiment: Cardiotoxicity in Kunming mouse assessed as change in heart rate at 20 mg/kg, ip measured after 15 mins by electrocardiogram (reference value: -35.14 +/- 24.5); format: toxicity, organism-based; conditions: in vivo, 0.25 h
Mus musculus [15] = experiment: Cardiotoxicity in Kunming mouse assessed as change in heart rate at 20 mg/kg, ip measured after 16 mins by electrocardiogram (reference value: -38.67 +/- 10.18); format: toxicity, organism-based; conditions: in vivo
Mus musculus [16] = experiment: Cardiotoxicity in Kunming mouse assessed as change in heart rate at 20 mg/kg, ip measured after 19 mins by electrocardiogram (reference value: -38.67 +/- 13.91); format: toxicity, organism-based; conditions: in vivo
Mus musculus [17] = experiment: Cardiotoxicity in Kunming mouse assessed as change in heart rate at 20 mg/kg, ip measured after 20 mins by electrocardiogram (reference value: -40.16 +/- 13.12); format: toxicity, organism-based; conditions: in vivo
Mus musculus [18] = experiment: Cardiotoxicity in Kunming mouse assessed as change in heart rate at 20 mg/kg, ip measured after 21 mins by electrocardiogram (reference value: -40.23 +/- 16.21); format: toxicity, organism-based; conditions: in vivo, 0.35 h
Mus musculus [19] = experiment: Cardiotoxicity in Kunming mouse assessed as change in heart rate at 20 mg/kg, ip measured after 22 mins by electrocardiogram (reference value: -41.94 +/- 12.51); format: toxicity, organism-based; conditions: in vivo
Mus musculus [20] = experiment: Cardiotoxicity in Kunming mouse assessed as change in heart rate at 20 mg/kg, ip measured after 23 mins by electrocardiogram (reference value: -44.9 +/- 14.57); format: toxicity, organism-based; conditions: in vivo
Mus musculus [21] = experiment: Cardiotoxicity in Kunming mouse assessed as change in heart rate at 20 mg/kg, ip measured after 24 mins by electrocardiogram (reference value: -44.48 +/- 12.38); format: toxicity, organism-based; conditions: in vivo, 0.4 h
Mus musculus [22] = experiment: Cardiotoxicity in Kunming mouse assessed as change in heart rate at 20 mg/kg, ip measured after 25 mins by electrocardiogram (reference value: -43.17 +/- 15.26); format: toxicity, organism-based; conditions: in vivo
Mus musculus [23] = experiment: Cardiotoxicity in Kunming mouse assessed as change in heart rate at 20 mg/kg, ip measured after 26 mins by electrocardiogram (reference value: -46.48 +/- 17.52); format: toxicity, organism-based; conditions: in vivo
Mus musculus [24] = experiment: Cardiotoxicity in Kunming mouse assessed as change in heart rate at 20 mg/kg, ip measured after 28 mins by electrocardiogram (reference value: -49.06 +/- 20.71); format: toxicity, organism-based; conditions: in vivo
Mus musculus [25] = experiment: Cardiotoxicity in Kunming mouse assessed as change in heart rate at 20 mg/kg, ip measured after 32 mins by electrocardiogram (reference value: -43.48 +/- 20.81); format: toxicity, organism-based; conditions: in vivo
Mus musculus [26] = experiment: Cardiotoxicity in Kunming mouse assessed as change in heart rate at 20 mg/kg, ip measured after 34 mins by electrocardiogram (reference value: -35 +/- 23.88); format: toxicity, organism-based; conditions: in vivo
Mus musculus [27] = experiment: Cardiotoxicity in Kunming mouse assessed as change in heart rate at 20 mg/kg, ip measured after 35 mins by electrocardiogram (reference value: -31.81 +/- 27.31); format: toxicity, organism-based; conditions: in vivo
Mus musculus [28] = experiment: Cardiotoxicity in Kunming mouse assessed as change in heart rate at 20 mg/kg, ip measured after 36 mins by electrocardiogram (reference value: -32.32 +/- 25.52); format: toxicity, organism-based; conditions: in vivo, 0.6 h

Sequence of Cholinesterase (Homo sapiens, UniProt P06276) (P06276 whole entry): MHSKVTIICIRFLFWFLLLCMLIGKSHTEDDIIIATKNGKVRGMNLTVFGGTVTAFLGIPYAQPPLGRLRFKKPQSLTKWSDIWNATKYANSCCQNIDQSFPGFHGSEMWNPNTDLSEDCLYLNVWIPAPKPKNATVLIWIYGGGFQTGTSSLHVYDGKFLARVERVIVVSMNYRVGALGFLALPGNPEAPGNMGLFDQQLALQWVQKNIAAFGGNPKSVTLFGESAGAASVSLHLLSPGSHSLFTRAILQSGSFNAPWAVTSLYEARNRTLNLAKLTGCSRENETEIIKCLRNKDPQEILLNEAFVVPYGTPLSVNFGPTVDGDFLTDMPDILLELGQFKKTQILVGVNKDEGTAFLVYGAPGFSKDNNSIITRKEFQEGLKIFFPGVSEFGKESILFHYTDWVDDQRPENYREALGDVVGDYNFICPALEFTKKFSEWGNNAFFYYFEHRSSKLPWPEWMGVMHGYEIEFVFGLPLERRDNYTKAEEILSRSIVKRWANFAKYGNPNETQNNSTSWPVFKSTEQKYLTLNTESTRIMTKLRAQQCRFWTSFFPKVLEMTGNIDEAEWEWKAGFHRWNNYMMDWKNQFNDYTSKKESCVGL
T1 sequence (P81908 whole entry): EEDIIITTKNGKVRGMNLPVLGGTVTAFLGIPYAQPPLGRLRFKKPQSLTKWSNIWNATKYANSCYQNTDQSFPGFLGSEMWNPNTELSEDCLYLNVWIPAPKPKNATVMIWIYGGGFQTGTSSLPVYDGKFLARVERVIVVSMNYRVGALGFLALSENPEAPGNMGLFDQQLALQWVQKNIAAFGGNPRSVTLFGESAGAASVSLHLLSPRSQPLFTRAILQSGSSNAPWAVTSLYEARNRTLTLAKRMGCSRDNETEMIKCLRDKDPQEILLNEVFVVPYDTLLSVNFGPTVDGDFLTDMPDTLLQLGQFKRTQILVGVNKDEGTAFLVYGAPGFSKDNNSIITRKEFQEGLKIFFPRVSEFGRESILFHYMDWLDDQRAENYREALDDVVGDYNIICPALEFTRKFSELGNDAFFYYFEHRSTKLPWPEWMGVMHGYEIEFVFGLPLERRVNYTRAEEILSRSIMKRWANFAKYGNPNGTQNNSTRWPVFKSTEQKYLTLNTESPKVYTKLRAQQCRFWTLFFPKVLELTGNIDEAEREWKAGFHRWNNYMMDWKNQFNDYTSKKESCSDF
Sequence of Acetylcholinesterase (P22303 whole entry): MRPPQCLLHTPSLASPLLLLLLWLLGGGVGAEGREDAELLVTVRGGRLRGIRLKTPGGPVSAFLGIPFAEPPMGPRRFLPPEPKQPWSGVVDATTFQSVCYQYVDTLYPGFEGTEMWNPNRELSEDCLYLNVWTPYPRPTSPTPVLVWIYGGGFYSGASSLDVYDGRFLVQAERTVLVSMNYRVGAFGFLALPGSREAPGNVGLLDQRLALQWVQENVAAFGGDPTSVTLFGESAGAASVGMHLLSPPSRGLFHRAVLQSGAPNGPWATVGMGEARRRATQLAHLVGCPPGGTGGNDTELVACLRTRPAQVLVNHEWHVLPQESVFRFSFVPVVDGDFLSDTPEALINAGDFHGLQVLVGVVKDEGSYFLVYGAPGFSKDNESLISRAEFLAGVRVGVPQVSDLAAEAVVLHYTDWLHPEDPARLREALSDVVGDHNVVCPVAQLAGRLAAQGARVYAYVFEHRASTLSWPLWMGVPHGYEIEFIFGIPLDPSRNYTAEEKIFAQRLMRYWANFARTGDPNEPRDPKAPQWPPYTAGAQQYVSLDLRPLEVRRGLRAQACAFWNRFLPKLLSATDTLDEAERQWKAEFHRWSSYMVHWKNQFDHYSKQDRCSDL

| Structure (SMILES) | pIC50 (Acetylcholinesterase) | pIC50 (Cholinesterase [1]) | Ki (Cholinesterase [2]) [×10⁵ /M/min] | Ki (Cholinesterase [3]) [×10⁵ /M/min] | Activity (Mus musculus [4]) [bpm] | Activity (Mus musculus [5]) [bpm] | Activity (Mus musculus [6]) [bpm] | Activity (Mus musculus [7]) [bpm] | Activity (Mus musculus [8]) [bpm] | Activity (Mus musculus [9]) [bpm] | Activity (Mus musculus [10]) [bpm] | Activity (Mus musculus [11]) [bpm] | Activity (Mus musculus [12]) [bpm] | Activity (Mus musculus [13]) [bpm] | Activity (Mus musculus [14]) [bpm] | Activity (Mus musculus [15]) [bpm] | Activity (Mus musculus [16]) [bpm] | Activity (Mus musculus [17]) [bpm] | Activity (Mus musculus [18]) [bpm] | Activity (Mus musculus [19]) [bpm] | also measured |
| --- | --- | --- | --- | --- | --- | --- | --- | --- | --- | --- | --- | --- | --- | --- | --- | --- | --- | --- | --- | --- | --- |
| CCN(C)C(=O)Oc1cc(OC(=O)N(C)CC)cc(C(O)CNC(C)(C)CC)c1.Cl (configuration not stated) | < 5.00 | 6.94 | 1.49 | 73.3 | -1.28 | 0.93 | 2.55 | 0.25 | -1.48 | -3.03 | -6.25 | -8.17 | -4.45 | -3.93 | -2.32 | 3.92 | 2.88 | 0.13 | 0.05 | 0.05 | Activity (Mus musculus [20]): 0.52 bpm; Activity (Mus musculus [21]): 3.13 bpm; Activity (Mus musculus [22]): -0.22 bpm; Activity (Mus musculus [23]): -0.88 bpm; Activity (Mus musculus [24]): -7.52 bpm; Activity (Mus musculus [25]): -1.37 bpm; Activity (Mus musculus [26]): -5.5 bpm; Activity (Mus musculus [27]): -11.4 bpm; Activity (Mus musculus [28]): -25.47 bpm |
| CN(C)C(=O)Oc1cc(OC(=O)N(C)C)cc(C(O)CNC(C)(C)C)c1 (configuration not stated) [BAMBUTEROL] | < 5.00 | 6.92 | 1.44 | 77.7 | -2.66 | 2.1 | 3.77 | 17.67 | 16.63 | 16.59 | -0.24 | 5.19 | 15.49 | 15.31 | 53.3 | 57.32 | 38.36 | 34.4 | 32.75 | 48.65 | Activity (Mus musculus [20]): 48.77 bpm; Activity (Mus musculus [21]): 29.39 bpm; Activity (Mus musculus [22]): 30.43 bpm; Activity (Mus musculus [23]): 11.92 bpm; Activity (Mus musculus [24]): -15.03 bpm; Activity (Mus musculus [25]): -2.09 bpm; Activity (Mus musculus [26]): -6.04 bpm; Activity (Mus musculus [27]): -2.92 bpm; Activity (Mus musculus [28]): -26.54 bpm |
| CCC(C)(C)NCC(O)c1cc(OC(=O)N(C)C)cc(OC(=O)N(C)C)c1.Cl (configuration not stated) | < 5.00 | 6.90 | 1.42 | 60 | -21.23 | -22.65 | -26.67 | -28.9 | -31.29 | -33.53 | -40.41 | -42.6 | -46.97 | -43.71 | -49.12 | -42.02 | -41.43 | -40.62 | -41.83 | -41.75 | Activity (Mus musculus [20]): -41.98 bpm; Activity (Mus musculus [21]): -42.92 bpm; Activity (Mus musculus [22]): -44.42 bpm; Activity (Mus musculus [23]): -42.44 bpm; Activity (Mus musculus [24]): -37.58 bpm; Activity (Mus musculus [25]): -36.77 bpm; Activity (Mus musculus [26]): -37.47 bpm; Activity (Mus musculus [27]): -37.47 bpm; Activity (Mus musculus [28]): -36.32 bpm |
